# Dynein transport = dynein cargo transport inhibition. 3617.4 mouse cells, GR-EGFP nuclear translocation imaging; test concentration mostly 20 µM; stimulated with dexamethasone, 1 µM; hits give low values. z-score, hits read low. 220,000 compounds, 0.47% hits;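 active = plate z-score of nuclear minus cytoplasmic receptor signal below a set negative limit, without overly bright fluorescence or cell loss, cut at about -3.5 in these data, passing the limit was not always enough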;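 also: z-score of nuclear minus cytoplasmic ring GR-EGFP intensity difference per well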
#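 Buffer or medium – tet-free medium with charcoal-stripped serum · Signal – automated 10x imaging of fixed Hoechst-stained cells · Also added – dexamethasone agonist, 1.0 µM final, for 30 min · Incubation – induction 48 h, compound 1 h, agonist 30 min · Read-out – GR-EGFP nuclear translocation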
# b-catenin transl = modulators of beta-catenin nuclear translocation | 190,000 compounds, 0.3% hits | HeLa beta-catenin nuclear translocation, immunofluorescence imaging | nuclear translocation activity, % at 5 µM | AID 1665;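 active = nuclear translocation activity above 50% at 5 µM, with a well cell count of 50 or more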;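 also: per-cell ratio of nuclear to cytoplasmic median beta-catenin stain intensity; plate controls were DMSO negative control for no effect and GSK-3 inhibitor IX positive control for full effect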
#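 assay system = human HeLa cells, endogenous beta-catenin | times = compound treatment 24 h, 37°C, 5% CO2 | detection = Anti-beta-catenin immunofluorescence on PFA-fixed, Triton-permeabilized cells, DAPI nuclei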
# L major viab = Leishmania major promastigote growth inhibition. AID 1063. 200,000 compounds, 9% hits. Leishmania major promastigotes, resazurin fluorescence viability. inhibition, % at 10 µM; in the data active = inhibition above about 50%;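 also: promastigotes grown with compound for 44 hours at 28 °C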
# CHOP inh = blocks CHOP induction under ER stress. CHO-K1 CHOP-promoter luciferase, tunicamycin-induced, 15-18 h. inhibition, % at 10 µM. 220,000 compounds, 3.8% hits;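 active = compounds that reduced the stress-induced luciferase reporter signal by more than about 70% of percent inhibition, limit read from the data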;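 also: 0% = tunicamycin plus vehicle and 100% = wells without tunicamycin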
# Autophagy HCS = alters autophagy in cells; calls only at 10 µM (by protocol); AID 463193; MEF GFP-LC3 puncta imaging; test concentration mostly 10 µM; 190,000 compounds, 0.98% hits;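 active = percentage of spot-positive cells more than 3 SD above its plate mean, without a fluorescence outlier flag or 80% toxicity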;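 also: spot-positive cell cutoff set from DMSO-treated cells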
# MT stabilize HCS = microtubule stabilization, imaging screen; 200,000 compounds, 0.83% hits; % tubulin-high responders, % at 10 µM; HeLa tubulin immunostaining HCS, 24 h; share of cells brighter than vehicle mean+2SD; AID 2205;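 active = plate Z-score above 3 for both tubulin-high and condensed-nucleus cell shares, with cell loss under 80%, at 10 µM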;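 also: anti alpha tubulin signal scored within the nucleus-defined area of each cell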
# Active calls of the source: *; i = inactive; u = inconclusive; x = no result given; + = active, no number. An excerpt weighted towards active compounds, which were near 12% of everything screened.
SMILES,Dynein transport,b-catenin transl,L major viab,CHOP inh,Autophagy HCS,MT stabilize HCS
CC(C)(C)c1ccc(-c2noc(CCC(=O)NCC3CCCO3)n2)cc1 (stereo not given),2.8,x,6.6,89.5*,i,2.4
OCC1(CCOc2ccccc2)CCN(Cc2ccc3cccc(F)c3n2)CC1,-0.168,0.7,81.9*,16.0,i,3.3
COc1ccc(-c2cc(C(=O)N/N=C/c3ccc4c(c3)OCO4)c3ccccc3n2)c(OC)c1,0.595,3.2,77.4*,18.7,i,3.9
Cc1ccc(CN(Cc2cc3cc4c(cc3[nH]c2=O)OCCO4)Cc2nnnn2Cc2ccco2)cc1,-0.939,-0.1,15.9,33.5,i,0.6
O=C(C1CCN(S(=O)(=O)c2cccc3nsnc23)CC1)N1CCc2ccccc21,-0.619,x,87.3*,30.8,i,4.5
COc1ccc(CN(C)CC(=O)Nc2cc(OC)c([N+](=O)[O-])cc2C)c(OC)c1,-0.324,-0.9,30.1,44.3,i,3.7
CCc1cccc(OCCOCCN2CCCC2)c1,-0.82,x,96.6*,41.1,i,2.9
N#CC(C#N)=CNc1cccnc1,-0.072,-6.2,x,7.9,x,x
CC(C)OCCCN1C(=O)c2[nH]nc(-c3ccccc3O)c2C1c1cccc(Cl)c1 (stereo not given),0.313,-8.0,70.3*,94.5*,i,16.0
CCOc1ccc(C(=O)NCCC(=O)NCCCC(=O)O)cc1,0.179,-6.1,1.8,-9.7,i,4.5
COc1cccc(NC(=O)c2cc([N+](=O)[O-])ccc2NC(=O)CNCC2CCCO2)c1 (stereo not given),1.3,-1.1,9.6,-1.4,+,2.3
COCCCN1C(=O)c2[nH]nc(-c3ccccc3O)c2C1c1ccc(Cl)cc1 (stereo not given),1.07,-0.1,66.2*,52.9,i,44.2*
CC(C)(C)c1ccc(CN2C3=NCCCN3c3ccccc32)cc1,0.486,u,100.5*,26.9,i,2.2
CC(C)CCN1CCN(C2CCN(c3ccccc3)CC2)CC1CCO (stereo not given),-0.45,-0.6,89.0*,11.2,i,2.2
COc1cc(CNCCNCC(C)O)ccc1OCc1ccc(Cl)nc1 (stereo not given),-0.358,-3.8,-5.8,25.9,i,5.7
CCOc1cc(NC(=O)c2cccs2)c(OCC)cc1NC(=O)CCC(=O)NCC1CCCO1 (stereo not given),-0.101,-1.2,-3.3,7.1,i,5.8
Cc1ccc(S(=O)(=O)N2CCCCC2)cc1NC(=O)Cn1c(=O)cnc2ccccc21,-0.187,0.0,13.3,6.6,i,2.8
CNC(=O)c1cc2cc(Cl)cc(OC)c2oc1=O,-0.0623,x,-6.3,x,i,1.3
COc1ccc(S(=O)(=O)Nc2ccc(F)c(F)c2)cc1Cl,1.85,2.8,5.9,-21.5,i,1.8
COc1ccc(-c2[nH]n(-c3ccc([N+](=O)[O-])cc3)c(=O)c2C=NCc2ccc(F)cc2)cc1,0.167,-1.0,-0.8,34.4,+,5.8
COc1ccc(F)cc1C(=O)C1CCCN(Cc2ccc3c(c2)OCCO3)C1 (stereo not given),0.233,-0.1,104.0*,7.1,i,3.6
Cc1cc(O)c(-c2n[nH]c3c2C(c2cccc(O)c2)N(Cc2cccnc2)C3=O)cc1Cl (stereo not given),0.0938,0.4,-6.6,13.1,i,4.9
CSc1ccccc1C(=O)N1CCN(c2cccc(Cl)c2)CC1,-0.545,40.1,1.1,35.3,i,20.8*
COc1cccc(OCC(O)CN2CCN(CCN3C(=O)c4cccc5cccc(c45)C3=O)CC2)c1 (stereo not given),1.08,1.8,100.0*,35.7,i,6.1
CCOc1cc(-c2cc(-c3ccc(C)cc3)nc(N)c2C#N)ccc1O,-0.604,68.7*,1.1,70.1*,+,49.0*
CCN(CC)CCN(Cc1cc2ccc(C)cc2[nH]c1=O)C(=O)NC1CCCCC1,-0.0864,0.1,5.1,-9.3,i,3.6
CC(C)Oc1ccc(C(CC(=O)O)c2ccc(F)cc2)cc1 (stereo not given),0.331,-0.4,x,-7.9,x,x
CN(C)CCCNC(=O)c1ccccn1,-0.48,x,-4.6,-10.5,i,1.0
COCCCN1C(=O)c2[nH]nc(-c3cc(C)cc(C)c3O)c2C1c1ccc(O)c(OC)c1 (stereo not given),-0.464,-3.6,8.9,12.1,i,3.7

# Screening results as filed in PubChem.
